Screens (PubChem BioAssay)
This is a sample that favours compounds with a hit; in the whole collection about 4.3% have one here.
TAAR1 antag = human TAAR1 antagonists, primary screen, Fluo-8 calcium fluorescence, CHO RD-HGA16 cells. AID 624466, 2012. Trace amine-associated receptor 1 (Homo sapiens), Q96RJ0. antagonist. actives 1.5% (n = 360,000). inhibition, % at 3 µM;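 active = inhibition above a per-plate cutoff, the mean inhibition of test compounds on that plate plus 3 SD, cut at about 49% in these data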;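 note: 0% = DMSO plus EC80 beta-PEA response and 100% = DMSO alone without agonist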
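Material: RD-HGA16 CHO cells with stable hTAAR1 and Gα16; Dosing: single nominal final test compound concentration of 3 µM; Schedule: seeding 17-24 h prior, 75-min 37 °C, 30-min RT dye loading; Detection: kinetic Fluo-8 calcium fluorescence measurement; Measure: % inhibition from peak post-agonist over basal fluorescence ratio; Benchmarks: vehicle and agonist controls.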
OX1R antag-1 = OX1R (HCRTR1) antagonists, primary screen, fluorescence, CHO/OX1R cells, Fluo-8 calcium, orexin A. Orexin/Hypocretin receptor type 1 (Homo sapiens), O43613. Fluo-8 calcium fluorescence. inhibition, % at 5 µM. actives 0.43% (n = 330,000). AID 434989, 2010;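 active = inhibition above its plate's threshold, mean inhibition of all tested compounds on the plate plus 3 SD, cut at about 37% in these data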;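 note: 0% = orexin A challenge wells and 100% = SB-334867-A antagonist wells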
Target sequence (O43613 whole entry, looked up): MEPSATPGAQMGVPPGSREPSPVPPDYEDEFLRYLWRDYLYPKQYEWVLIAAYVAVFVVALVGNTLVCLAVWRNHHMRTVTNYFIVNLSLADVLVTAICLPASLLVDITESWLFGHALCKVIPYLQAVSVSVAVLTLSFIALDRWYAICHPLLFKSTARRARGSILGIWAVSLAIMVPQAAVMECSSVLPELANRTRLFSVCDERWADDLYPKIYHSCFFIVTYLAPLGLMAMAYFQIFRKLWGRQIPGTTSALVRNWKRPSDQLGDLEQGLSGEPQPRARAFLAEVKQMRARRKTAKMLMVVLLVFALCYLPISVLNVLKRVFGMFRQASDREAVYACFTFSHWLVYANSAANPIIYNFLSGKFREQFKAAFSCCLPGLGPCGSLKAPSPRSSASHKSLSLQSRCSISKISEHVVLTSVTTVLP
CHO parental Ca = ATP-evoked calcium signal inhibitors, parental CHO, primary screen, counter-screen for OX1R antagonist project, cell-based, fluorescence, Fluo-8 calcium dye; parental CHO-K1, ATP-induced calcium, Fluo-8 fluorescence; inhibition, % at 5.6 µM; actives 0.63% (n = 330,000);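 active = inhibition above that plate's mean sample inhibition plus 3 SD, cut at about 26% in these data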;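 note: 0% = ATP-challenged DMSO wells and 100% = DMSO wells without ATP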
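Test system: untransfected parental CHO cell line. Compound: one dose, 5.6 µM nominal. Detection: intracellular calcium via Fluo-8 no-wash fluorescent dye. Measure: % inhibition. Benchmarks: ATP-challenged DMSO wells low, unchallenged DMSO wells high.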
GalR3 antag = GalR3 antagonists in HEK293 cells, primary screen, cell-based, fluorescence readout; HEK293 GalR3-CNG cAMP membrane potential fluorescence; galR3 body fused to GalR1 C-terminus; inhibition, % at 3 µM; AID 651719, 2012; actives 0.44% (n = 360,000);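 active = inhibition above the screen-wide average plus 3 SD, cut at about 13% in these data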;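 note: forskolin and galanin both at EC90 stimulate the cells; cAMP rise reported by CNG channel membrane potential dye signal; 0% = forskolin plus galanin with DMSO and 100% = forskolin alone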
Target sequence (O60755 1-299 limits assumed): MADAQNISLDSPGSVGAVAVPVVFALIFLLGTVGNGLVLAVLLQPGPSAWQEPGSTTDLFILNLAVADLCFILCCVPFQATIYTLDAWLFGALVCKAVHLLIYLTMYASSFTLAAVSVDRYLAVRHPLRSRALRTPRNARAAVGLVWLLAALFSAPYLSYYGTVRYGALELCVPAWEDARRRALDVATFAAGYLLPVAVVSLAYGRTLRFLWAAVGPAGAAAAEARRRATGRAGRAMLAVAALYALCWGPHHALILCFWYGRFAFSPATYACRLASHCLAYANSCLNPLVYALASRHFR
TAAR1 agonist = human TAAR1 agonists, primary screen, Fluo-8 calcium fluorescence, CHO RD-HGA16 cells | Trace amine-associated receptor 1 (Homo sapiens), Q96RJ0 | vehicle wells 0%, saturating PEA agonist 100% | activation, % at 3 µM | actives 0.99% (n = 360,000) | AID 624467, 2012;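 active = activation above the mean activation of all test compounds in the run plus 3 SD, cut at about 38% in these data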
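Assay system: CHO-derived RD-HGA16 cells with stable Gα16 and human TAAR1; timing: 17-24 h seeding, 75 min 37 °C dye, 30 min RT; read-out: % activation from peak over basal fluorescence ratio, DMSO-to-PEA scaled; measured by: kinetic Fluo-8 calcium fluorescence; benchmarks: low control DMSO, high control PEA (EC100); doses: 3 µM single concentration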
OX1R antag-2 = antagonists of human orexin 1 receptor (OX1R); AID 485270, 2010; OX1R-expressing cells, FRET antagonist read-out; inhibition, % at 6.6 µM; actives 1.8% (n = 330,000); in the data active = inhibition mostly above about 38%, no sharp cut-off; inactive = mostly below about 40%;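 note: 0% = agonist challenge alone and 100% = reference antagonist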
nonsel antag count = nonselective antagonists in TAAR1 counter-screen cells, counter-screen for hTAAR1 antagonist project, cell-based, fluorescence, calcium; shares compounds with TAAR1 antag; counterscreen cell line, antagonist mode; inhibition, % at 3 µM; actives 77% (n = 2,400); AID 651780, 2012; in the data active = inhibition above about 22%;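 note: CHO-Ga16 host cells stimulated with ATP at an EC80 level; 0% = agonist EC80 plus vehicle and 100% = vehicle without agonist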
TAAR1 antag conf = human TAAR1 antagonists, retest of hits, confirmation, cell-based, fluorescence; inhibition, % at 3 µM; shares compounds with TAAR1 antag; TAAR1-expressing cells, fluorescence antagonist read-out; actives 40% (n = 2,400); AID 651785, 2012; in the data active = inhibition above about 49%;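 note: CHO-Ga16 host cells challenged with agonist PEA near its EC80; 0% = agonist at EC80 plus vehicle and 100% = vehicle with no agonist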
Ga16 nonsel ag = calcium activation in Ga16-expressing cells, counter-screen for TAAR1 antagonist project, cell-based, fluorescence. shares compounds with TAAR1 antag. agonist counterscreen. activation, % at 3 µM. actives 18% (n = 2,400); in the data active = activation above about 12%;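 note: 0% = vehicle wells and 100% = saturating stimulus response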
TAAR1 ag counter = TAAR1 activation by candidate antagonists – cell-based, fluorescence, counter-screen for TAAR1 antagonist project; hTAAR1 cell line, agonist mode; shares compounds with TAAR1 antag; AID 651955, 2012; activation, % at 3 µM; actives 2% (n = 2,400); in the data active = activation above about 37%;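 note: CHO cells stably expressing TAAR1 with calcium dye readout; 0% = DMSO vehicle and 100% = full agonist response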
The depositor's hits bear a star; . = not tested or not shown.

SMILES	TAAR1 antag	OX1R antag-1	CHO parental Ca	GalR3 antag	TAAR1 agonist	OX1R antag-2	nonsel antag count	TAAR1 antag conf	Ga16 nonsel ag	TAAR1 ag counter
NCC(O)COCCC12CC3CC(CC(C3)C1)C2 (configuration not stated)	-5.0	4.4	-18.8	-9.0	12.2	10.9	.	.	.	.
Cc1cc(C(=O)Nc2cccc(NC(=O)c3ccco3)c2)ccc1[N+](=O)[O-]	57.9*	.	.	-2.0	10.6	.	14.2	26.1	8.0	3.7
Cc1ccc2cc(NC(=O)c3ccc(C(C)(C)C)cc3)ccc2n1	58.1*	-11.9	-5.6	-10.2	12.8	9.5	24.9*	41.8	6.6	3.2
CCNc1ccc(C(=O)OCC(=O)NCc2ccc(C)cc2)cc1[N+](=O)[O-]	-2.3	-22.6	-16.4	-1.4	-0.2	20.7	.	.	.	.
CC(=O)Nc1cc(-c2ccccc2F)cn2c(-c3ccccc3)cnc12	68.2*	.	.	-7.1	3.5	.	28.5*	46.5	9.9	13.7
CC(C)(C)OC(=O)NCCCCCNC(=O)c1nc[nH]c1C(=O)NCC(=O)OCc1ccccc1	77.9*	-3.8	-3.6	-3.9	20.2	21.7	38.5*	62.4*	13.3*	13.0
CC1CCCCN1C(=O)COc1ccc(S(=O)(=O)N2CCCC2)cc1[N+](=O)[O-] (configuration not stated)	25.4	-19.7	-0.2	-5.1	1.6	16.6	.	.	.	.
COc1ccc(C(=O)NCCc2c[nH]c3ccccc23)cc1[N+](=O)[O-]	63.1*	-17.6	0.6	-3.5	15.3	-0.3	27.1*	48.4	10.5	8.6
COc1ccccc1-c1cc(NC(C)=O)c2ncc(-c3cccc(C(F)(F)F)c3)n2c1	58.6*	.	.	-0.8	0.9	.	31.7*	50.6*	6.2	19.6
O=[N+]([O-])c1ccc(/C=C/c2ccc3ccccc3n2)cc1	3.0	-23.4	-9.8	-3.2	1.2	23.5	.	.	.	.
C[C@@H](C(=O)O)[C@H]1C[C@]1(C)[C@H](NC(=O)OCc1ccccc1)c1ccccc1	75.2*	-7.8	-7.9	-3.9	-0.5	24.1	5.6	3.5	2.2	-1.3
C=CCC[C@@H](Cc1ccc(F)cc1)C(=O)OC[C@H]1CCCN1C(=O)[C@@H](CC=C)CC(=O)N[C@H](CO)Cc1ccccc1	67.0*	17.6	-16.0	-4.7	18.4	9.6	28.9*	53.3*	7.3	6.6
COc1cc(-c2cc(C(=O)Nc3ccc(N4CCOCC4)cc3)c3ccccc3n2)cc(OC)c1OC	72.2*	-9.3	-0.4	-2.8	12.5	4.9	31.6*	50.7*	6.8	6.0
CC(C)(C)OC(=O)NCCCCCNC(=O)c1nc[nH]c1C(=O)N1CCc2ccccc2C1	76.2*	10.1	-11.2	-2.2	22.1	5.8	33.9*	51.8*	11.0	13.6
CCOC(=O)C1=C(O)C(=O)N(c2ccc(S(N)(=O)=O)cc2)C1c1ccc([N+](=O)[O-])cc1 (configuration not stated)	-21.4	7.9	-2.2	-2.9	11.3	28.2	.	.	.	.
Cc1ccc(C)c(N2CCN(C(=O)CCc3nc(-c4ccccc4Br)no3)CC2)c1	67.2*	-4.6	0.2	-7.5	3.6	14.9	32.0*	46.2	6.1	4.1
COc1ccc(C(=O)NC(=O)CSc2nc3nc(C)cc(C)n3n2)cc1	-17.6	-21.2	-4.1	-7.5	-1.8	4.7	.	.	.	.
Cc1c(Cl)cnc(NC(=O)COC(=O)c2ccncc2)c1Cl	100.7*	-24.3	-12.5	-7.4	-3.5	8.2	2.4	-0.8	-0.3	-1.0
CCOc1cc(C(=S)N2CCOCC2)ccc1OC(=O)c1cccc(C)c1	66.5*	5.8	-9.2	-11.8	9.3	47.1	31.2*	47.9	5.3	1.5
COc1ccc(OC)c(-c2cc(C(=O)N3CCN(c4ncccn4)CC3)c3ccccc3n2)c1	78.4*	-23.0	-21.2	-3.7	11.2	13.7	27.6*	46.9	7.5	20.0
COc1ccc(OC)c2c(C)cc(N3CCCCCC3)nc12	-8.9	.	.	-10.7	1.0	.	.	.	.	.
COc1ccc(CCN2CC(C(=O)N(C)Cc3ccc(C)o3)CCC2=O)cc1 (configuration not stated)	-17.6	-8.8	-8.8	-1.0	1.6	-3.3	.	.	.	.
Cc1cc(C)c(S(=O)(=O)N2CCN(C(=O)c3c(C)nn(-c4ccccc4)c3Cl)CC2)c(C)c1	67.7*	.	.	-7.8	13.4	.	34.5*	46.0	8.3	4.5
COc1cc(OC)c(OC)cc1/C=C/C(=O)OCC(=O)Nc1c(C)n(C)n(-c2ccccc2)c1=O	-2.4	.	.	-2.9	1.8	.	.	.	.	.
Cc1cc2c(nc1C)CCCN2Cc1ccccc1C(F)(F)F	-26.3	.	.	-7.0	6.0	.	.	.	.	.
CSc1ccccc1NC(=O)c1cc(-c2cccs2)on1	55.4*	-9.6	-7.5	-7.1	29.5	54.1*	11.0	5.3	0.5	4.6
Clc1cccc(Cl)c1CON/C=N/c1ncnc2sccc12	1.5	-23.4	-2.9	-3.4	7.3	30.9	.	.	.	.
Cc1ccc(C(=O)NCC(c2ccco2)N2CCCCC2)s1 (configuration not stated)	3.5	-4.4	-5.7	-6.2	1.1	-8.9	.	.	.	.
Cc1cccc(NC(=S)/N=C(\N)Nc2nc(C)c3ccc(C)cc3n2)c1	16.4	-24.3	-24.8	-4.1	7.0	23.8	.	.	.	.
